Laboratory results from ChEMBL document CHEMBL4382274, “NQO1-Selective Activated Prodrug of Triptolide: Synthesis and Antihepatocellular Carcinoma Activity Evaluation” (ACS Med Chem Lett, 2018).
Active and inactive are the calls of the source. The rule behind the calls is not given here.

What was measured:
[1] = molecular target: T1, General transcription and DNA repair factor IIH helicase/translocase subunit XPB (Homo sapiens, UniProt P19447); experiment: Inhibition of […] ATPase activity in human HeLa cell nuclear extracts; format: cell-based
T1 sequence (P19447 whole entry): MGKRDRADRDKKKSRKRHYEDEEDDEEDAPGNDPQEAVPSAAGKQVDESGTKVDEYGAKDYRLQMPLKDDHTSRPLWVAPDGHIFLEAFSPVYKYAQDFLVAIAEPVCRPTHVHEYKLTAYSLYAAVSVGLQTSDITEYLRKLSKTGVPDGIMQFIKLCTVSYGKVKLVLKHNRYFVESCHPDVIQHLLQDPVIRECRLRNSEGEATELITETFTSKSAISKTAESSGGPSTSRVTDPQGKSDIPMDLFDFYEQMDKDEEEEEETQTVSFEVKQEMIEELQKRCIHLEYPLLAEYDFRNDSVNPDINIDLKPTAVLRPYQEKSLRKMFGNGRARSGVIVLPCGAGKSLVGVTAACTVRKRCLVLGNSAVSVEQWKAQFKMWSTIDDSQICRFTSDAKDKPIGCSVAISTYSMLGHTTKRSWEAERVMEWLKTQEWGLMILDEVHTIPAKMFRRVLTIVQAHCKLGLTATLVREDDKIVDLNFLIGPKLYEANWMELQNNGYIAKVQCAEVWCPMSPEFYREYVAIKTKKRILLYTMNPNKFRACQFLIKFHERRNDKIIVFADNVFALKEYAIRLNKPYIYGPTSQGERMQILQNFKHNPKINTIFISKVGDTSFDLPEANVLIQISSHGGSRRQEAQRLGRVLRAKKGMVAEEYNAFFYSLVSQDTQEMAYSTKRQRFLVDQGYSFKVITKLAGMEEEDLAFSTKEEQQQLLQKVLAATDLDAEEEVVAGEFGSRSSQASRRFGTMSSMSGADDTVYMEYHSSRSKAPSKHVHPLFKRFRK

HepG2 [2] = experiment: Cytotoxicity against human HepG2 cells after 48 hrs by XTT assay; format: functional, cell-based; settings: HepG2, 48 h
Hepatocyte = experiment: Cytotoxicity against primary hepatocytes (unknown origin) after 48 hrs by XTT assay; format: cell-based
[3] = Therapeutic index, ratio of IC50 for primary hepatocytes (unknown origin) to IC50 for human HepG2 cells; format: toxicity; settings: primary hepatocytes (unknown origin) versus HepG2 cells, read-out: Ratio IC50
HepG2 [4] = experiment: Cytotoxicity against human HepG2 cells after 48 hrs in presence of NQO1 inhibitor dicoumarol by XTT assay; format: functional, cell-based
[5] = molecular target: NQO1 (NAD(P)H dehydrogenase [quinone] 1) (Homo sapiens, UniProt P15559); experiment: Half life in human HepG2 cell lysates assessed as NQO1-mediated compound degradation at 10 uM in presence of NADPH by HPLC analysis; format: ADME, subcellular, Lysate
[6] = molecular target: T2, NAD(P)H dehydrogenase [quinone] 1 (Homo sapiens, UniProt P15559); experiment: Prodrug activation in human HepG2 cell lysates assessed as NQO1-mediated CX-21 formation at 10 uM up to 60 mins in presence of NADPH by HPLC analysis; format: subcellular, Lysate; settings: hepg2, 1 h
[7] = molecular target: T2, NAD(P)H dehydrogenase [quinone] 1; experiment: Prodrug activation in human HepG2 cell lysates assessed as NQO1-mediated triptolide formation at 10 uM up to 60 mins in presence of NADPH by HPLC analysis; format: subcellular, Lysate; settings: hepg2, 1 h
[8] = molecular target: T2, NAD(P)H dehydrogenase [quinone] 1; experiment: Prodrug activation in human HepG2 cell lysates assessed as NQO1-mediated CX-21 formation at 10 uM after 60 mins in presence of NADPH and NQO1 inhibitor dicoumarol by HPLC analysis; format: subcellular, Lysate; settings: hepg2, 1 h
[9] = molecular target: T2, NAD(P)H dehydrogenase [quinone] 1; experiment: Prodrug activation in human HepG2 cell lysates assessed as NQO1-mediated triptolide formation at 10 uM after 60 mins in presence of NADPH and NQO1 inhibitor dicoumarol by HPLC analysis; format: subcellular, Lysate; settings: hepg2, 1 h
Keratinocyte = experiment: Cytotoxicity against human keratinocytes after 48 hrs by XTT assay; format: cell-based
[10] = Cytotoxicity against human skin fibroblasts after 48 hrs by XTT assay
HeLa = experiment: Cytotoxicity against human HeLa cells after 48 hrs by XTT assay; format: functional, cell-based
A549 = experiment: Cytotoxicity against human A549 cells after 48 hrs by XTT assay; format: functional, cell-based; settings: A549, 48 h
carboxyl ester hydrolase = experiment: Half life in human plasma assessed as carboxyl ester hydrolase-mediated compound degradation at 10 uM by UV-HPLC analysis; format: ADME, cell-free
Outline: (§1)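 Compound was incubated for 1 h in vitro in human plasma or human liver microsomes, and half-life was determined from its disappearance.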

CYP450 = CYP450 (Homo sapiens, UniProt P04798+P05177+P05181+P08684+P10632+P10635+P11509+P11712+P13584+P20813+P20815+P20853+P24462+P24903+P33260+P33261+P51589+P78329+P98187+Q02928+Q08477+Q16678+Q16696+Q5TCH4+Q6VVX0+Q7Z449+Q8TAV3+Q96SQ9+Q9HB55); experiment: Half life in human liver microsomes assessed as CYP450-mediated compound degradation at 10 uM by UV-HPLC analysis; format: ADME; outline: as §1
[11] = Tmax in KM mouse at 1 mg/kg, ip administered as single dose; format: ADME, organism-based; settings: in vivo
Outline: (§2)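 Mice received a single ip dose at 1.0 mg/kg. Levels were measured in plasma, liver and kidney with a validated analytical method, and plasma was sampled over time to 2 h and beyond. Derived values were absorption, distribution and terminal half-lives, tmax, Cmax and AUC tissue/plasma ratios.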

[12] = Cmax in KM mouse at 1 mg/kg, ip administered as single dose; format: ADME, organism-based; parameters: dose 1 mg/kg, route intraperitoneal; settings: in vivo; outline: as §2
[13] = Distribution half life in KM mouse at 1 mg/kg, ip administered as single dose; format: ADME, organism-based; settings: in vivo, read-out: alphat1/2; outline: as §2
[14] = Ratio of AUC in KM mouse liver to plasma at 1 mg/kg, ip administered as single dose; format: ADME, organism-based; settings: other tissue; outline: as §2
[15] = Ratio of AUC in KM mouse kidney to plasma at 1 mg/kg, ip administered as single dose; format: ADME, organism-based; settings: other tissue; outline: as §2
[16] = Time at which plasma concentration stays above in vitro IC50 for antiproliferative activity against human HepG2 cells in KM mouse at 1 mg/kg, ip administered as single dose; format: organism-based; settings: in vivo; outline: as §2
[17] = Plasma concentration in KM mouse at 1 mg/kg, ip administered as single dose at 2 hrs post dose; format: ADME, organism-based; outline: as §2
[18] = Plasma concentration in KM mouse at 1 mg/kg, ip administered as single dose after 2 hrs; format: ADME, organism-based; settings: in vivo, BLD = below limit of detection; outline: as §2
[19] = Terminal half life in KM mouse at 1 mg/kg, ip administered as single dose; format: ADME, organism-based; settings: in vivo, read-out: beta t1/2; outline: as §2
[20] = Toxicity in Balb/c nude mouse at 1 mg/kg, ip; format: organism-based; settings: in vivo
Outline: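 In a preliminary experiment, nude mice were given a single ip dose of 1.0 mg/kg and observed for toxic symptoms.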

HepG2 [21] = experiment: Antitumor activity against human HepG2 cells xenografted in Balb/c nude mouse assessed as reduction in tumor growth at 0.3 to 1 mg/kg, ip administered once daily for 15 days; format: functional, organism-based
Outline: (§3)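 HepG2 xenograft in nude mice. Dosing began one week after cell inoculation, ip once daily for two weeks. Tumor volume was followed during treatment, tumor weight taken at the end, and body weight monitored throughout. n = 8 mice/group; Student's t test against control.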

[22] = Toxicity in Balb/c nude mouse xenografted with human HepG2 cells assessed as change in body weight at 0.3 to 1 mg/kg, ip administered once daily for 15 days measured during compound dosing; format: organism-based; settings: in vivo, 360 h; outline: as §3
[23] = Hepatotoxicity in Balb/c nude mouse xenografted with human HepG2 cells assessed as effect on serum ALT levels at 0.3 to 1 mg/kg, ip administered once daily for 15 days; format: toxicity, organism-based; settings: in vivo, 360 h
Outline: (§4)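 Nude mice were dosed ip every day for 15 days at 0.2 mg/kg (reference), 0.3 mg/kg or 1.0 mg/kg. Serum ALT, AST, creatinine and BUN were measured. Kidney sections were H&E stained and examined at X200. Comparisons were made against control.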

[24] = Hepatotoxicity in Balb/c nude mouse xenografted with human HepG2 cells assessed as effect on serum AST levels at 0.3 to 1 mg/kg, ip administered once daily for 15 days; format: toxicity, organism-based; settings: in vivo, 360 h; outline: as §4
[25] = Hepatotoxicity in Balb/c nude mouse xenografted with human HepG2 cells assessed as pathological abnormalities at 0.3 to 1 mg/kg, ip administered once daily for 15 days by hematoxylin and eosin staining based microscopic analysis; format: toxicity, organism-based; settings: in vivo, 360 h
[26] = Toxicity in Balb/c nude mouse at 0.2 mg/kg, ip; format: organism-based; settings: in vivo
HepG2 [27] = experiment: Antitumor activity against human HepG2 cells xenografted in Balb/c nude mouse assessed as reduction in tumor growth at 0.2 mg/kg, ip administered once daily for 15 days; format: functional, organism-based
Outline: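 HepG2 cells were inoculated into nude mice, and daily ip dosing began one week later and ran for two weeks. Tumour volume was followed over the treatment, and tumours were weighed and imaged at the end. n = 8 mice/group; Student's t test was used against the control.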

[28] = Toxicity in Balb/c nude mouse xenografted with human HepG2 cells assessed as change in body weight at 0.2 mg/kg, ip administered once daily for 15 days measured during compound dosing; format: organism-based; settings: in vivo, 360 h
Outline: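 Xenografted nude mice (8/group) received ip doses once daily for two weeks, starting one week after HepG2 inoculation. Body weight was recorded throughout the treatment period.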

[29] = Hepatotoxicity in Balb/c nude mouse xenografted with human HepG2 cells assessed as effect on serum ALT levels at 0.2 mg/kg, ip administered once daily for 15 days; format: toxicity, organism-based; settings: in vivo, 360 h
Outline: (§5)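 HepG2-xenografted nude mice were dosed every day for 15 days. Serum ALT, AST, creatinine and blood urea nitrogen were measured and compared with the control.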

[30] = Hepatotoxicity in Balb/c nude mouse xenografted with human HepG2 cells assessed as effect on serum AST levels at 0.2 mg/kg, ip administered once daily for 15 days; format: toxicity, organism-based; settings: in vivo, 360 h; outline: as §5
[31] = Hepatotoxicity in Balb/c nude mouse xenografted with human HepG2 cells assessed as pathological abnormalities at 0.2 mg/kg, ip administered once daily for 15 days by hematoxylin and eosin staining based microscopic analysis; format: toxicity, organism-based; settings: in vivo, 360 h
[32] = Renal toxicity in Balb/c nude mouse xenografted with human HepG2 cells assessed as increase in serum creatinine levels at 0.2 mg/kg, ip administered once daily for 15 days; format: organism-based; settings: in vivo, 360 h; outline: as §5
[33] = Renal toxicity in Balb/c nude mouse xenografted with human HepG2 cells assessed as increase in serum BUN levels at 0.2 mg/kg, ip administered once daily for 15 days; format: organism-based; settings: in vivo, 360 h; outline: as §5
[34] = Renal toxicity in Balb/c nude mouse xenografted with human HepG2 cells assessed as glomerular capillary loop lesions at 0.2 mg/kg, ip administered once daily for 15 days by hematoxylin and eosin staining based microscopic analysis; format: organism-based; settings: in vivo, 360 h
Outline: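 After 15 days of daily dosing, kidneys from xenografted nude mice were sectioned, H&E stained and examined at ×200 for glomerular capillary loop lesions, alongside control sections.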

HepG2 [35] = experiment: Cytotoxicity against human HepG2 cells up to 20 uM after 48 hrs by XTT assay; format: functional, cell-based

T2 sequence (P15559 whole entry): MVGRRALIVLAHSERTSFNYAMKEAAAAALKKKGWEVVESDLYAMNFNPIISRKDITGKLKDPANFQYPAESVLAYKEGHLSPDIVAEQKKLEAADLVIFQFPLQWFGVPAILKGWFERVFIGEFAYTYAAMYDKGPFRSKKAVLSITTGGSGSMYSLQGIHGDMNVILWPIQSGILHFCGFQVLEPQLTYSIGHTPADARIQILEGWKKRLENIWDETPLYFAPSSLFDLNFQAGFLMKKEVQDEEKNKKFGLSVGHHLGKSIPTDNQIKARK
Chain of NQO1 (NAD(P)H dehydrogenase [quinone] 1) (P15559 whole entry): as above

CC1=C(C)C(=O)C(C(C)(C)CC(=O)O[C@@H]2[C@@]3(C(C)C)O[C@H]3[C@@H]3O[C@]34[C@]23O[C@H]3C[C@H]2C3=C(CC[C@@]24C)C(=O)OC3)=C(C)C1=O
inhibition (INH) [1]: Not Active
IC50 (HepG2 [2]): 54.3 nM
IC50 (Hepatocyte): 540 nM
selectivity ratio [3]: 9.89
Activity (HepG2 [4]): inactive
half-life at 10 µM [5]: 7.27 min
Drug metabolism [6]: Metabolite_Detected
Drug metabolism [7]: Metabolite_Detected
Drug metabolism [8]: Metabolite_Notdetected
Drug metabolism [9]: Metabolite_Notdetected
IC50 (Keratinocyte): > 1000 nM
IC50 [10]: > 1000 nM
IC50 (HeLa): 38.2 nM
IC50 (A549): 59.4 nM
half-life at 10 µM (carboxyl ester hydrolase): > 60 min
half-life at 10 µM (CYP450): > 60 min
Tmax [11]: 3 min
Cmax [12]: 243 ng/mL
half-life [13]: 15.1 min
Ratio [14]: < 5%
Ratio [15]: < 5%
Time [16]: 40 min
concentration at 2 h [17]: 1.38 ng/mL
Cp [18]: Bld
half-life [19]: 154 min
Activity [20]: Non-Toxic
Activity (HepG2 [21]): Active
Activity [22]: Non-Toxic
Activity [23]: Non-Toxic
Activity [24]: Non-Toxic
Activity [25]: Non-Toxic

CC(C)[C@]12O[C@H]1[C@@H]1O[C@]13[C@]1(O[C@H]1C[C@H]1C4=C(CC[C@@]13C)C(=O)OC4)[C@@H]2O [TRIPTOLIDE]
inhibition (INH) [1]: Active
IC50 (HepG2 [2]): 43.3 nM
IC50 (Hepatocyte): 37.7 nM
Activity [26]: Non-Toxic
Activity (HepG2 [27]): Active
Activity [28]: Non-Toxic
Activity [29]: Non-Toxic
Activity [30]: Non-Toxic
Activity [31]: Non-Toxic
Activity [32]: Toxic
Activity [33]: Toxic
Activity [34]: Toxic

O=c1oc2ccccc2c(O)c1Cc1c(O)c2ccccc2oc1=O
Activity (HepG2 [35]): inactive
